Assay outcomes (PubChem)
Compounds with a hit are over-represented: about 4.5% of the library has one in this group of screens.
TAAR1 antagonist: human TAAR1 antagonism. CHO RD-HGA16 TAAR1, Fluo-8 calcium fluorescence, antagonist. inhibition, % at 3 µM. AID 624466. hit rate 1.5% among 360,000;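 active = inhibition above a per-plate cutoff, the mean inhibition of test compounds on that plate plus 3 SD, cut at about 49% in these data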
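System: CHO RD-HGA16 cells bearing hTAAR1. Reagent: EC80 β-phenethylamine stimulus. Schedule: seeding 17-24 h prior, 75-min 37 °C, 30-min RT dye loading. Signal: Fluo-8 intracellular calcium dye fluorescence, real-time kinetic reads. Read-out: % inhibition from peak post-agonist over basal fluorescence ratio. Benchmarks: vehicle wells and EC80 agonist wells. Replicates: n of 1.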
CHO parental Ca: counter-screen for OX1R antagonists: effect in parental CHO cells; hit rate 0.63% among 330,000; AID 463079; inhibition, % at 5.6 µM; parental CHO-K1, ATP-induced calcium, Fluo-8 fluorescence;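 active = inhibition above that plate's mean sample inhibition plus 3 SD, cut at about 26% in these data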
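Test system: parental CHO cells; detection: calcium-sensitive Fluo-8 fluorescence; evaluation: percent inhibition of calcium signal; also added: ATP as calcium-mobilizing challenge; repeats: one well per compound; control set: ATP-challenged DMSO wells low, unchallenged DMSO wells high; compound: single nominal dose of 5.6 µM per compound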
OX1R antag-1: blocks the human orexin 1 receptor. O43613. OX1R-expressing cells, FRET antagonist read-out. inhibition, % at 6.6 µM. hit rate 1.8% among 330,000. AID 485270; in the data active = inhibition mostly above about 38%, no sharp cut-off; inactive = mostly below about 40%
Target sequence (O43613 whole entry, looked up): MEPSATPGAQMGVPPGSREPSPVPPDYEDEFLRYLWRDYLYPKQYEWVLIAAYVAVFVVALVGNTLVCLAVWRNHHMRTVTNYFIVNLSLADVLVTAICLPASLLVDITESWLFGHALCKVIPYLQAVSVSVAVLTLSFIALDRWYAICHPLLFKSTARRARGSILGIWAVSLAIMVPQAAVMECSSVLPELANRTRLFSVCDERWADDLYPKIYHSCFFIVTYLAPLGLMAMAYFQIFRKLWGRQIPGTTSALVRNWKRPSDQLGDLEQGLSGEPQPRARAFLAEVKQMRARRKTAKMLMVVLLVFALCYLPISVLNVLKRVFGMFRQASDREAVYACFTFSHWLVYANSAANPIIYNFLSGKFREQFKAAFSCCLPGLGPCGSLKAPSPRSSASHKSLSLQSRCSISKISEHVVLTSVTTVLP
TAAR1 agonist: human TAAR1 agonism; Q96RJ0; CHO RD-HGA16 TAAR1, Fluo-8 calcium fluorescence; vehicle wells 0%, saturating PEA agonist 100%; activation, % at 3 µM; hit rate 0.99% among 360,000; AID 624467;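 active = activation above the mean activation of all test compounds in the run plus 3 SD, cut at about 38% in these data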
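Test system: RD-HGA16 (CHO) cells co-expressing Gα16 and hTAAR1 | Doses: Single dose, 3 µM | Schedule: 17-24 h seeding, 75 min 37 °C dye, 30 min RT | Evaluation: % activation from peak over basal fluorescence ratio, DMSO-to-PEA scaled | Technique: Kinetic Fluo-8 calcium fluorescence | Benchmarks: Low control DMSO, high control PEA (EC100)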
GPR7 antagonist: human neuropeptides B/W receptor 1 antagonism; inhibition, % at 4.4 µM; AID 1861; GPR7-expressing cells, fluorescence antagonist assay; hit rate 1.1% among 290,000; P48145; in the data active = inhibition above about 16%, passing the limit was not always enough;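 also: cells stimulated with the agonist NPW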
OX1R antag-2: human HCRTR1 antagonism; O43613; CHO/OX1R cells, Fluo-8 calcium fluorescence, orexin A; inhibition, % at 5 µM; hit rate 0.43% among 330,000; AID 434989;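 active = inhibition above its plate's threshold, mean inhibition of all tested compounds on the plate plus 3 SD, cut at about 37% in these data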
TAAR1 nonsel count: counter-screen for TAAR1 antagonists: nonselective antagonists; shares compounds with TAAR1 antagonist; counterscreen cell line, calcium fluorescence, antagonist mode; inhibition, % at 3 µM; hit rate 77% among 2,400; AID 651780; in the data active = inhibition above about 22%;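 also: CHO-Ga16 host cells stimulated with ATP at an EC80 level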
TAAR1 antag conf: human TAAR1 antagonism, confirmed; shares compounds with TAAR1 antagonist; inhibition, % at 3 µM; TAAR1-expressing cells, fluorescence antagonist read-out; hit rate 40% among 2,400; in the data active = inhibition above about 49%;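 also: CHO-Ga16 host cells challenged with agonist PEA near its EC80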
Ga16 ag counter: nonselective Ga16 agonist in TAAR1 antagonist counter-screen; shares compounds with TAAR1 antagonist; Ga16-expressing cells, calcium fluorescence, agonist counterscreen; activation, % at 3 µM; hit rate 18% among 2,400; AID 651953; in the data active = activation above about 12%
TAAR1 ag count: counter-screen for human TAAR1 antagonists: TAAR1 agonists; hit rate 2% among 2,400; activation, % at 3 µM; AID 651955; shares compounds with TAAR1 antagonist; hTAAR1 cell line, fluorescence activation, agonist mode; in the data active = activation above about 37%;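 also: CHO cells stably expressing TAAR1 with calcium dye readout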
Hits are given with their value; 0 = inactive; - = no result given.

SMILES	TAAR1 antagonist	CHO parental Ca	OX1R antag-1	TAAR1 agonist	GPR7 antagonist	OX1R antag-2	TAAR1 nonsel count	TAAR1 antag conf	Ga16 ag counter	TAAR1 ag count
C=CC[C@@H](CC(=O)N[C@H](CO)Cc1ccccc1)C(=O)NC[C@H](OC(=O)[C@@H](CC=C)Cc1ccc(F)cc1)c1ccccc1	68.9	0	0	0	-	0	30.4	55.9	0	0
OCC1(Cc2ccccc2)CCN(Cc2ccc(C(F)(F)F)cc2)CC1	0	0	0	0	0	0	-	-	-	-
CC(C)(C)S(=O)N1C[C@@H]2CC(=O)C=C2[C@H]1CCO (stereo partly drawn)	0	-	-	0	-	-	-	-	-	-
CC1(C(=O)NC2CCCCC2)CCC(=O)N1CC(F)(F)F (stereo not drawn)	0	-	-	0	-	-	-	-	-	-
COc1ccc(OC)c(NC(=O)Cc2csc(NC(=O)Nc3ccccc3OC)n2)c1	65	0	0	0	-	0	39	54	0	0
O=C1c2ccccc2/C(=C\c2ccc3[nH]ccc3c2)N1c1ccccc1	0	0	0	0	-	0	-	-	-	-
CC(=O)c1ccc(N(CC(=O)NC2CCCC2)C(=O)c2csnn2)cc1	0	0	0	0	0	0	-	-	-	-
Cc1cccc(O)c1C	0	0	0	0	-	0	-	-	-	-
CSCC[C@@H](C(=O)NCCCCCCCCCCC(=O)N1CCN(C(=O)OC(C)(C)C)CC1)n1cc(CCO)nn1	50.2	0	0	0	-	0	27.6	0	0	0
c1coc(-c2nc3c4ccccc4ccn3c2Cc2ccsc2)c1	0	-	-	0	-	-	-	-	-	-
O=C(Oc1ccc(/C=N/NC(=O)c2ccccc2O)cc1)c1ccccc1	74	0	0	0	0	0	38	68	0	0
Cc1ccc(SCC(=O)Nc2cccc(-c3nnc(-c4ccco4)o3)c2)cc1	65	0	0	0	0	0	38	52	0	0
COc1ccc(S(=O)(=O)N2CCCCC2)cc1NC(=O)C1CC(=O)N(Cc2ccccc2)C1 (stereo not drawn)	0	0	0	0	-	0	-	-	-	-
COc1cccc(/C=N/NC(=O)c2cc(C34CC5CC(CC(C5)C3)C4)[nH]n2)c1	57.4	0	0	0	0	0	22.9	0	0	0
O=C(NC1CCCCCC1)C1CCN(C(=O)c2cccc(Cl)c2)CC1	0	0	0	0	0	0	-	-	-	-
COc1ccc(C(=O)OCCN2CCN(C3=NS(=O)(=O)c4ccccc43)CC2)cc1OC	0	0	0	0	0	0	-	-	-	-
CCOC(=O)c1oc2ccccc2c1COC(=O)CNC(=O)c1cc(OC)c(OC)c(OC)c1	0	0	0	0	-	0	-	-	-	-
CCC1CN(C(=O)N2CCC(C(=O)NCCc3ccccc3OC)CC2)c2ccccc2O1 (stereo not drawn)	75	0	0	0	0	0	29	54	0	0
CCOC(=O)c1c(C)[nH]c(C(=O)COC(=O)CNS(=O)(=O)c2ccc(C)cc2)c1C	75.5	0	0	0	-	0	39.0	52.2	0	0
Cc1cc(/C=N\NC(=O)CC(=O)NC2CCCCC2)c(C)n1-c1ccc(Cl)c(Cl)c1	56	0	0	0	0	0	0	71	0	0
Cc1ccc(OCC(=O)NNC(=O)C2CCN(c3ncnc4sc(C)c(C)c34)CC2)cc1	50	0	0	0	-	0	26	0	0	0
COc1ccc(-c2ccc3c(n2)CCCN3S(=O)(=O)c2cccs2)cc1	80.5	-	-	0	-	-	41.5	63.6	0	0
c1ccc(COc2cccc(-c3cc4nc(NCCOc5ccccc5)ccn4n3)c2)cc1	0	-	-	0	-	-	-	-	-	-
C=CC[C@H](CC(=O)N(CCO)Cc1ccccc1)C(=O)N[C@H](COC(=O)[C@@H](CC=C)CC(=O)OC(C)(C)C)Cc1c[nH]c2ccccc12	66.7	0	0	0	-	0	0	0	0	0
O=C(OCC(=O)N(Cc1ccccc1)Cc1ccccc1)c1ccccc1NCCO	70	0	0	0	-	0	35	51	0	0
